Results on ten compounds are retold here after ChEMBL document CHEMBL1275547, “KHM-1, a novel plasmid-mediated metallo-beta-lactamase from a Citrobacter freundii clinical isolate” (2008).

Assay [1] relates to Escherichia coli. Briefly: Antibacterial activity against Escherichia coli K-12 W1895 by microdilution method. It is filed as functional. In outline:
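Microdilution β-lactam MICs in E. coli K-12 W1895, the conjugation recipient. Transconjugants carrying the natural blaKHM-1 plasmid were selected on Penassay agar with rifampin (200 μg/ml) and moxalactam (16 μg/ml).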

For assay [2], the system named is Escherichia coli. The experiment in a line: Antibacterial activity against Escherichia coli K-12 W1895 transconjugant harboring pCF243 by microdilution method. Format: functional. For orientation: Dilution methods test growth across graded concentrations, often in twofold steps.
The subject of assay [3] is Escherichia coli. To be noted: JM109.
Assay [4] relates to Escherichia coli. Briefly: Antibacterial activity against Escherichia coli JM109 harboring recombinant pKHM-1 by microdilution method in presence of Sulbactam. It is filed as functional. In outline:
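Broth microdilution MIC of ampicillin-sulbactam, combined at a 2:1 ampicillin:sulbactam ratio. The host is E. coli JM109 carrying pKHM-1, a recombinant pHSG396 clone of an EcoRI fragment of pCF243 bearing blaKHM-1, selected on agar with moxalactam (1 μg/ml).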

Assay [5] has as its system Escherichia coli. The experiment in a line: Antibacterial activity against Escherichia coli K-12 W1895 by microdilution method in presence of Sulbactam. Format: functional. In outline:
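β-Lactam susceptibility was measured by microdilution. Ampicillin was tested combined with sulbactam at a fixed 2:1 ampicillin:sulbactam ratio. The E. coli K-12 W1895 strain served as the recipient strain in the conjugation experiments.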

The subject of assay [6] is Citrobacter freundii. The experiment in a line: Antibacterial activity against Citrobacter freundii KHM243 clinical isolate by microdilution method. It is filed as functional.
The test system of assay [7] is Escherichia coli. The experiment in a line: Antibacterial activity against Escherichia coli JM109 by microdilution method. It is filed as functional. The procedure, abridged: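 Microdilution β-lactam susceptibility in E. coli JM109, the host strain for recombinant plasmids such as the pHSG396-based blaKHM-1 clone.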
Assay [8] deals with Citrobacter freundii. The experiment in a line: Antibacterial activity against Citrobacter freundii KHM243 clinical isolate by microdilution method in presence of Sulbactam. It is filed as functional. In outline:
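Broth microdilution susceptibility of C. freundii KHM243, a urinary isolate from a catheter-associated UTI patient (1997). Ampicillin was tested with sulbactam at a fixed ampicillin:sulbactam ratio of 2:1.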

Assay [9] deals with Escherichia coli. Briefly: Ratio of Kcat to Km for Escherichia coli JM109 harboring recombinant pKHM-1 Beta-lactamase KHM-1 assessed as compound hydrolysis by UV-visible spectrophotometry. In outline:
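KHM-1 was purified from E. coli JM109(pKHM-1) on HiTrap Q and Superdex 200 columns, with fractions tracked by 100 μM nitrocefin hydrolysis. Protein was measured by BCA. Hydrolysis was followed spectrophotometrically in 50 mM phosphate pH 7.0 at 25°C under initial-rate conditions. Km and kcat came from Lineweaver-Burk plots as means of three independent experiments, and kcat/Km was calculated from them.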

In assay [10] the test system is Escherichia coli. Briefly: Antibacterial activity against Escherichia coli JM109 by microdilution method in presence of Sulbactam. Format: functional. The procedure, abridged: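 Microdilution β-lactam susceptibility in E. coli JM109, the host for recombinant plasmids including the pHSG396 construct carrying blaKHM-1. Sulbactam was paired with ampicillin at a fixed 2:1 ampicillin-to-sulbactam ratio.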

Assay [11] concerns Escherichia coli. The experiment in a line: Antibacterial activity against Escherichia coli K-12 W1895 transconjugant harboring pCF243 by microdilution method in presence of Sulbactam. Format: functional. In outline:
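Broth microdilution MIC of ampicillin-sulbactam, combined at a 2:1 ampicillin:sulbactam ratio. The host is an E. coli K-12 W1895 transconjugant carrying the natural blaKHM-1 plasmid pCF243 from C. freundii KHM243, selected on Penassay broth agar with rifampin (200 μg/ml) and moxalactam.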

In assay [12] the test system is Escherichia coli. Briefly: Antibacterial activity against Escherichia coli JM109 harboring recombinant pKHM-1 by microdilution method. Format: functional.
Assay [13] relates to Escherichia coli. The experiment in a line: Antibacterial activity against Escherichia coli JM109 by microdilution method in presence of clavulanic acid. Format: functional. In outline:
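Broth microdilution susceptibility of E. coli JM109, the host strain for pHSG396-based recombinant plasmids. Ticarcillin was tested with clavulanic acid at a fixed ticarcillin:clavulanic acid ratio of 15:1.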

In assay [14] the test system is Escherichia coli. The experiment in a line: Antibacterial activity against Escherichia coli K-12 W1895 transconjugant harboring pCF243 by microdilution method in presence of clavulanic acid. Format: functional. The procedure, abridged:
(§1)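 Broth microdilution MICs of β-lactams. Clavulanic acid was tested combined with ticarcillin at a fixed 15:1 ticarcillin:clavulanic acid ratio.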

In assay [15] the test system is Escherichia coli. The experiment in a line: Antibacterial activity against Escherichia coli JM109 harboring recombinant pKHM-1 by microdilution method in presence of clavulanic acid. Format: functional. In outline: as §1
The test system of assay [16] is Citrobacter freundii. The experiment in a line: Antibacterial activity against Citrobacter freundii KHM243 clinical isolate by microdilution method in presence of clavulanic acid. It is filed as functional. In outline:
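Broth microdilution MICs of β-lactams against the C. freundii KHM243 urinary isolate. Clavulanic acid was combined with ticarcillin at a fixed 15:1 ticarcillin-to-clavulanate ratio.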

The subject of assay [17] is Escherichia coli. The experiment in a line: Antibacterial activity against Escherichia coli K-12 W1895 by microdilution method in presence of clavulanic acid. It is filed as functional. The procedure, abridged: as §1
Assay [18] deals with Escherichia coli. To be noted: JM109. The source holds these as a separate data set.

Values after ≈ are worked out from the molar mass of the structure shown. Active and inactive are the calls of the source. The calls are words filed in the database; no cut-off is given here.

A word on the MIC: it is the lowest concentration found to suppress growth. One may read the Km as the concentration of substrate that gives half-maximal velocity. A word on the kcat: it is the number of substrate molecules converted per active site and unit of time at saturation.

With `CC1(C)S[C@@H]2[C@H](NC(=O)[C@H](N)c3ccccc3)C(=O)N2[C@H]1C(=O)O` [AMPICILLIN], the MIC against Escherichia coli [1] was 8 µg/mL (≈ 22.9 µM); against Escherichia coli [2], 64 µg/mL (≈ 183 µM); in the assay with Escherichia coli [4] it was 16 µg/mL; in the assay with Escherichia coli [5], 1 µg/mL; against Citrobacter freundii [6] it was 256 µg/mL (≈ 733 µM); in the assay with Escherichia coli [7], 1 µg/mL (≈ 2.86 µM). For the same compound, the MIC came out at 64 µg/mL in the assay on Citrobacter freundii [8], 0.5 µg/mL in the assay on Escherichia coli [10], 64 µg/mL in the assay with Escherichia coli [11] and 16 µg/mL in the assay on Escherichia coli [12]. Besides, the Km in the assay on Escherichia coli [3] is 978 µM. The turnover number (kcat) with Escherichia coli [3] worked out at 19 s⁻¹. The kcat/Km with Escherichia coli [9] worked out at 1.9 ×10⁴ /M/s.

In the case of `CO[C@@]1(NC(=O)C(C(=O)O)c2ccc(O)cc2)C(=O)N2C(C(=O)O)=C(CSc3nnnn3C)CO[C@@H]21` (stereo not given in full) [MOXALACTAM], the minimum inhibitory concentration (MIC) was 0.063 µg/mL (≈ 0.121 µM) in the assay with Escherichia coli [1]; more than 512 µg/mL in the assay with Escherichia coli [2]; 256 µg/mL (≈ 492 µM) in the assay on Citrobacter freundii [6]; 0.031 µg/mL (≈ 0.0596 µM) against Escherichia coli [7]; more than 512 µg/mL in the assay on Escherichia coli [12]. In addition, the Michaelis constant (Km) in the assay with Escherichia coli [3] was 71 µM. Moreover, the kcat in the assay with Escherichia coli [3] was determined as 2790 s⁻¹. For the same compound, in the assay on Escherichia coli [9], the kcat/Km was determined as 3.9 ×10⁷ /M/s.

On to `C[C@@H](O)[C@H]1C(=O)N2C(C(=O)O)=C(S[C@@H]3CN[C@H](C(=O)N(C)C)C3)[C@H](C)[C@H]12` [MEROPENEM], for which the minimum inhibitory concentration (MIC) with Escherichia coli [1] amounted to 0.004 µg/mL (≈ 0.0104 µM); against Escherichia coli [2] it was 4 µg/mL (≈ 10.4 µM); against Citrobacter freundii [6] it was 4 µg/mL (≈ 10.4 µM); in the assay with Escherichia coli [7] it was 0.004 µg/mL (≈ 0.0104 µM); in the assay on Escherichia coli [12], 4 µg/mL. Moreover, in the assay with Escherichia coli [3], the Km amounted to 12 µM. The kcat in the assay with Escherichia coli [3] amounted to 0.4 s⁻¹. In addition, the kcat/Km in the assay with Escherichia coli [9] was determined as 3.3 ×10⁴ /M/s.

Take `C[C@@H](O)[C@H]1C(=O)N2C(C(=O)O)=C(SCCNC=N)C[C@H]12` [IMIPENEM ANHYDROUS]: the MIC against Escherichia coli [1] stood at 0.063 µg/mL (≈ 0.21 µM); in the assay with Escherichia coli [2], 4 µg/mL (≈ 13.4 µM); in the assay on Citrobacter freundii [6] it was 2 µg/mL (≈ 6.68 µM). The kcat/Km in the assay with Escherichia coli [9] was found to be 5.6 ×10⁴ /M/s.

Regarding `CC(C)(O/N=C(\C(=O)N[C@@H]1C(=O)N2C(C(=O)[O-])=C(C[n+]3ccccc3)CS[C@H]12)c1csc(N)n1)C(=O)O` [CEFTAZIDIME], the minimal inhibitory concentration (MIC) in the assay with Escherichia coli [1] was 0.125 µg/mL (≈ 0.229 µM); against Escherichia coli [2] it was more than 512 µg/mL; with Citrobacter freundii [6] it was more than 512 µg/mL; against Escherichia coli [7], 0.063 µg/mL (≈ 0.115 µM); in the assay with Escherichia coli [12], more than 512 µg/mL. In addition, the Michaelis constant (Km) in the assay with Escherichia coli [3] came to 8 µM. Moreover, the catalytic constant (kcat) in the assay with Escherichia coli [3] was 118 s⁻¹. Besides, in the assay with Escherichia coli [9], the kcat/Km is 1.5 ×10⁷ /M/s.

In the case of `CO[C@@]1(NC(=O)Cc2cccs2)C(=O)N2C(C(=O)O)=C(COC(N)=O)CS[C@@H]21` [CEFOXITIN], the MIC was 8 µg/mL (≈ 18.7 µM) against Escherichia coli [1]; more than 512 µg/mL in the assay on Escherichia coli [2]; 512 µg/mL (≈ 1200 µM) in the assay on Citrobacter freundii [6]; 8 µg/mL (≈ 18.7 µM) in the assay with Escherichia coli [7]; more than 512 µg/mL with Escherichia coli [12]. In addition, the Km in the assay with Escherichia coli [3] is 81 µM. Besides, the kcat with Escherichia coli [3] amounted to 1180 s⁻¹. In addition, in the assay on Escherichia coli [9], the kcat/Km was found to be 1.4 ×10⁷ /M/s.

Take `CC1(C)S[C@@H]2[C@H](NC(=O)Cc3ccccc3)C(=O)N2[C@H]1C(=O)O`: in the assay on Escherichia coli [3], the Km was 1340 µM and the turnover number (kcat) worked out at 23 s⁻¹. Moreover, in the assay with Escherichia coli [9], the kcat/Km was 1.7 ×10⁴ /M/s.

As to `CC1(C)S[C@@H]2[C@H](NC(=O)[C@H](C(=O)O)c3ccsc3)C(=O)N2[C@H]1C(=O)O` [TICARCILLIN], the MIC in the assay with Escherichia coli [13] was 2 µg/mL; in the assay with Escherichia coli [1], 2 µg/mL (≈ 5.2 µM); against Escherichia coli [2], more than 512 µg/mL; with Escherichia coli [14], more than 512 µg/mL; against Citrobacter freundii [6] it was more than 512 µg/mL; against Escherichia coli [7], 2 µg/mL (≈ 5.2 µM). For the same compound, the MIC stood at 512 µg/mL in the assay on Escherichia coli [15], 512 µg/mL in the assay on Citrobacter freundii [16], 512 µg/mL in the assay with Escherichia coli [12] and 4 µg/mL in the assay with Escherichia coli [17].

As to `C[C@H]1[C@H](NC(=O)/C(=N\OC(C)(C)C(=O)O)c2csc(N)n2)C(=O)N1S(=O)(=O)O` [AZTREONAM], the minimum inhibitory concentration (MIC) against Escherichia coli [1] worked out at 0.031 µg/mL (≈ 0.0712 µM); against Escherichia coli [2] it was 0.063 µg/mL (≈ 0.145 µM); with Escherichia coli [12] it was 0.063 µg/mL. Besides, in the assay with Escherichia coli [18], the Km entry is “inactive”. For the same compound, the kcat result with Escherichia coli [18] was “inactive”.

Consider `O=C(Cc1cccs1)N[C@@H]1C(=O)N2C(C(=O)[O-])=C(C[n+]3ccccc3)CS[C@H]12` [CEPHALORIDINE], for which the MIC against Escherichia coli [1] turned out to be 2 µg/mL (≈ 4.81 µM); with Escherichia coli [2] it was 128 µg/mL (≈ 308 µM); in the assay on Citrobacter freundii [6], 512 µg/mL (≈ 1230 µM); against Escherichia coli [7] it was 1 µg/mL (≈ 2.41 µM); with Escherichia coli [12], 64 µg/mL. Also, the Km with Escherichia coli [3] is 4.4 µM. The catalytic constant (kcat) with Escherichia coli [3] was found to be 686 s⁻¹. Moreover, the kcat/Km in the assay on Escherichia coli [9] amounted to 1.6 ×10⁸ /M/s.
